Screening results from PubChem BioAssay.
hERG protect: hERG rescue from dofetilide block, primary screen, cell-based, CHO-hERG, FluxOR thallium flux, dofetilide IC70; AID 1511, 2009; hit rate 0.51% among 310,000; activation (rescue from dofetilide block), less the hit threshold, % at 10 µM; dofetilide IC70 present;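 active = activation above the mean of controls blocked by dofetilide plus 5 SD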;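 note: thallium influx through hERG after potassium depolarization seen as dye fluorescence rise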
Kir21 inh: inhibitors of mouse Kir2.1 inward-rectifier potassium channel | AID 1672, 2009 | B-score at 10 µM | HEK293-Kir2.1, FluxOR thallium flux fluorescence; hits give low values | hit rate 0.85% among 310,000;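 active = fluorescence ratio B-score at or below minus 3 SD of library scores, with starting-brightness B-score within 2 SD, cut at about -4.2 in these data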;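 note: channel flux triggered by added potassium and thallium sulfate stimulus; B-score of peak minus minimum fluorescence over baseline after thallium stimulus; more negative B-score means stronger Kir2.1 block with less thallium influx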
KCNK9 inh: KCNK9 potassium channel inhibitors, primary screen, HEK293 cells, thallium flux. FluxOR thallium flux fluorescence; hits give low values. hit rate 1.2% among 310,000. Potassium channel subfamily K member 9 (Homo sapiens), Q9NPC2. B-score at 10 µM;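 active = ratio B-score over 3 SD below the library mean, with starting fluorescence within 5 SD of its mean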;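 note: negative B-score means less thallium flux so channel inhibition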
KCNK3 inh: human KCNK3 channel inhibitors, primary screen, CHO cells, FluxOR thallium flux, B-score. Potassium channel subfamily K member 3 (Homo sapiens), O14649. AID 602410, 2012. B-score at 10 µM. hit rate 0.84% among 340,000. FluxOR fluorescence; hits give low values;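 active = B-score under library mean minus 4 SD, starting fluorescence ratio at most library mean plus 5 SD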;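 note: more negative B-score means stronger inhibition of thallium flux through KCNK3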
KCNQ1 pot: potentiators or activators of KCNQ1 channel, primary screen, cell-based, thallium flux, high-throughput; Potassium voltage-gated channel subfamily KQT member 1 (Homo sapiens), P51787; CHO-K1 KCNQ1, thallium flux FluxOR fluorescence; hits give high values; B-score at 10 µM; hit rate 0.35% among 310,000;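 active = fluorescence ratio B-score, a plate-corrected score, at least three library SD, with initial intensity B-score within 5 SD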
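Material: CHO-K1 cells stably expressing KCNQ1. Medium: assay buffer for compound exposure, DMSO matched across wells. Reagent: K+/Tl+ depolarizing stimulus. Compound dosing: single-concentration screen. Times: 37 °C overnight plating, 90-min dark dye load, 20-min compound pretreatment. Technique: FluxOR Tl+ flux fluorescence.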
KCNQ1 inh: inhibitors of human KCNQ1 channel, primary screen, cell-based, thallium flux, high-throughput | B-score at 10 µM | hit rate 1.3% among 310,000 | CHO-K1 KCNQ1, FluxOR thallium flux fluorescence; hits give high values | Potassium voltage-gated channel subfamily KQT member 1 (Homo sapiens), P51787;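 active = compounds whose thallium flux B-score, printed positive for inhibition, exceeds three library SD while starting fluorescence stays within three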;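 note: channel opened by potassium depolarization with thallium stimulus after 20 min compound exposure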
KCNK9 block conf: KCNK9 potassium channel inhibitors, confirmation, HEK293 cells, thallium flux, duplicate. inhibition, % at 10 µM. FluxOR thallium flux fluorescence. shares compounds with KCNK9 inh. AID 492992, 2010. hit rate 43% among 4,900;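 active = thallium signal inhibited by more than 5 SD of the compound-free buffer control wells, on both duplicate plates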;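 note: 0% = assay buffer control wells without compound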
Kir21 sel: mouse Kir2.1 channel inhibition, confirmation, selectivity assay for KCNK9 modulator project, cell-based, HEK293, thallium flux; Kir2.1 cells, FluxOR thallium flux fluorescence; shares compounds with KCNK9 inh; inhibition, % at 10 µM; AID 492993, 2010; hit rate 4% among 4,900;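 active = thallium signal drop more than 5 SD beyond the mean of the no-compound control wells, seen in both duplicate plates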;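 note: signal is fluorescence rise after thallium addition divided by baseline fluorescence; plate controls were assay buffer only for no effect and full block by chlorpromazine control for full effect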
HEK293 Tl ctr: thallium flux in non-induced HEK293 cells, confirmation, counter-screen for KCNK9 inhibitor project, cell-based, second counter screen, non-induced KCNK9-HEK293. shares compounds with KCNK9 inh. FluxOR thallium flux. inhibition, % at 10 µM. hit rate 40% among 4,900;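 active = thallium signal drop beyond 5 SD of the untreated control mean, on both duplicate plates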;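 note: plate controls were buffer only IC0 wells for no effect and SID17386958 at its maximal inhibitory level for full effect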
* = called active by the depositor; i = inactive; . = not tested or not shown. Rows were chosen to be rich in hits. Some 3.7% of all compounds tested hit in one or more screens of this group.

SMILES	hERG protect	Kir21 inh	KCNK9 inh	KCNK3 inh	KCNQ1 pot	KCNQ1 inh	KCNK9 block conf	Kir21 sel	HEK293 Tl ctr
Clc1ccccc1OCCN1CCC(Cc2ccccc2)CC1	-12	-4.3	i	i	i	i	i	i	i
O=C(NNS(=O)(=O)c1ccc2ccccc2c1)c1cc(-c2ccccn2)nc2ccccc12	-19	2.1	i	i	i	i	.	.	.
Fc1ccccc1CSc1nncn1NC/C=C/c1ccccc1	-15	-1	i	i	i	i	.	.	.
CCOC(=O)C(C(C)=O)c1c(Br)c(O)c(O)c2c(C(=O)c3ccc(C)cc3)coc12 (stereo not given)	-9	0.93	-15*	i	i	9*	70%*	i	46%*
COc1ccc(NC(=O)c2oc3ccccc3c2NC(=O)c2ccco2)cc1	-1	0.03	-9.1*	i	i	i	i	i	i
CCOC(=O)CC1C(=O)NCCN1C(=O)c1cccc(OC)c1 (stereo not given)	-3	-0.01	i	i	i	i	.	.	.
Cc1ccccc1S(=O)(=O)Nc1nc2ccccc2nc1Cl	-6	-1.1	i	i	i	i	.	.	.
O=C(c1ccc(=O)[nH]n1)N1CCN(S(=O)(=O)c2cccc(F)c2)CC1	.	.	.	i	.	.	.	.	.
CNc1ccc(/C=C/C(=O)c2cccc3ccccc23)cc1[N+](=O)[O-]	-12	0.74	-11*	i	i	i	48%*	i	36%*
Cc1cc(C(=O)CSc2ccc(F)cc2)cc(C)c1OC(=S)N(C)C	-9	0.11	i	i	i	i	i	i	32%*
Cc1ccc(C)c(NS(=O)(=O)c2cc(C(=O)Nc3ccccc3-c3ccccc3)ccc2Cl)c1	-2	-0.03	-13*	i	i	i	39%*	i	32%*
CN(C)S(=O)(=O)c1cccc(NC(=O)c2ccc3c(c2)OCCO3)c1	-10	0.23	i	i	i	i	.	.	.
COc1ccc(OCCOCCN2CCN(C)CC2)cc1	-2	0.72	i	i	i	i	.	.	.
Cc1ccc(C2CC(c3cccs3)=NN2C(=O)CCl)cc1 (stereo not given)	-2	-4	i	i	i	i	.	.	.
Cc1ccc(C(=O)NCC(=O)OCC(=O)Nc2cc(S(=O)(=O)N3CCOCC3)ccc2Cl)s1	.	.	.	i	.	.	.	.	.
CCNc1nc(NC(C)C)nc(N(C#N)CC(=O)OC)n1	-8	-1.4	i	i	i	i	.	.	.
CCOCCCNC(=S)NCCNc1nc2ccc(C)cc2cc1C#N	-8	0.64	-8.3*	i	i	i	i	i	i
O=C(CSc1nccn1-c1ccccc1)NO	-13	0.02	i	i	i	i	.	.	.
O=C(NNC(=S)Nc1ccc(Br)cc1)c1ccccc1Br	-16	0.73	i	i	i	i	i	i	i
CCOC(=O)C1(CC2CC2)CCN(Cc2cn(C)c3ccccc23)CC1	-6	-2.6	i	i	i	i	i	i	i
